Assay results collected from several papers.
Target: Mitogen-activated protein kinase kinase kinase kinase 3 (MAP4K3, Homo sapiens, UniProt Q8IVH8)
One construct used (Q8IVH8 1-894): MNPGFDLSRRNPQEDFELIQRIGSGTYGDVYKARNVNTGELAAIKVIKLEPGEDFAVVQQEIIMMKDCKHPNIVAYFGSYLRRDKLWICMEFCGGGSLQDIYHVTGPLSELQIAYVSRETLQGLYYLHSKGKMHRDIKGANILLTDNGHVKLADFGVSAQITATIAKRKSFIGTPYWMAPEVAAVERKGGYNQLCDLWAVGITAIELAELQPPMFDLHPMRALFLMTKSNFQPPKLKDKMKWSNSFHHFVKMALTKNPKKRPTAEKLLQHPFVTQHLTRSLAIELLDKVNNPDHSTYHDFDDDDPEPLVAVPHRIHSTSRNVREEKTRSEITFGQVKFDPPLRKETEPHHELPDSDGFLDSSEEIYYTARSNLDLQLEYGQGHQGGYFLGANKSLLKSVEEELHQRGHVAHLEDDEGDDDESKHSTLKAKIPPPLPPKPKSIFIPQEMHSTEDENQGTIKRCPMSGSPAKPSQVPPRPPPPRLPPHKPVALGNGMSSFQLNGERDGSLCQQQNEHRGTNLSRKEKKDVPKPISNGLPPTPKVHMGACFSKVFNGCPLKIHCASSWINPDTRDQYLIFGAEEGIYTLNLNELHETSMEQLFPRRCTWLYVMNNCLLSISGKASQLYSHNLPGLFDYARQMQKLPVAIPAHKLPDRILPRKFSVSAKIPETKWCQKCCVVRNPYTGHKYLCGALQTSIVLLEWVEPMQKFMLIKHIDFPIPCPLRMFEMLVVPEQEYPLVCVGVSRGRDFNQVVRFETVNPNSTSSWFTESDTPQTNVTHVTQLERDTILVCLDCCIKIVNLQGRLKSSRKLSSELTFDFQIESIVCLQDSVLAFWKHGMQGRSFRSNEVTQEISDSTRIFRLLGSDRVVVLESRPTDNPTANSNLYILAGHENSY

SMILES	read-out	method	concentration	remaining binding [%]
CN([C@@H]1CCc2c(CC(=O)O)c3cc(S(C)(=O)=O)ccc3n2C1)S(=O)(=O)c1ccc(F)cc1	cell-free assay	competition with immobilised ligand	1 µM	100
O=C(NCC1CCOCC1)c1n[nH]cc1NC(=O)c1c(F)cccc1F	binding	competition with immobilised ligand	1 µM	82
NS(=O)(=O)c1cc(NC(=O)Cc2ccccc2)ccc1Oc1cccc(Cl)c1	cell-free assay	competition with immobilised ligand	1 µM	100
CN(CCCC(F)(F)F)c1nccc(-c2cnn3ncccc23)n1	binding	–	1 µM	100
Nc1ncc2c(n1)-c1c([nH]c3ccc(C#CC4CC4)cc13)CCCC2	binding	competition with immobilised ligand	1 µM	87
Nc1cnc(N2CCc3cc(S(=O)(=O)Nc4c(F)cc(Cl)cc4F)cc(N4CCCC4=O)c32)nc1	cell-free assay	competition with immobilised ligand	1 µM	93
CN(C)c1ncc(F)c(-c2cnn3ncccc23)n1	binding	–	1 µM	100
Nc1c(C(=O)NCc2ccc(C(=O)NCCCC3CCCCC3)cc2)cnn1-c1ccccc1	cell-free assay	competition with immobilised ligand	0.1 µM	100
c1cncc(-c2cccc(Nc3nccc(NC4CCCCC4)n3)c2)c1	binding	competition with immobilised ligand	10 µM	83
C[C@H]1CCN(c2nccc(-c3cnn4ncccc34)n2)C1	binding	–	1 µM	100
FC(F)(F)Oc1cccc(-c2cnc3ccc(-c4ccncc4)nn23)c1	cell-free assay	competition with immobilised ligand	5 µM	86
COc1ccnn2ncc(-c3ccnc(N(C)C)n3)c12	binding	–	1 µM	100
Cc1cnc(Nc2ccc(C(=O)N3CCC(N4CCCC4)CC3)cc2)nc1-c1cc2ccccc2s1	binding	competition with immobilised ligand	1 µM	50
O=C(N1CCS(=O)(=O)CC1)N1C[C@H](c2ccc(OC(F)(F)F)cc2)C[C@H](c2nc(C3CC3)no2)C1	cell-free assay	competition with immobilised ligand	1 µM	100
N[C@H]1CCN(c2nccc(-c3cnn4ncccc34)n2)C1	binding	–	1 µM	100
O=C(c1ccc(Nc2nccc(-c3cc4ccccc4s3)n2)cc1)N1CCC(N2CCCC2)CC1	binding	competition with immobilised ligand	1 µM	93
CN(C)c1nccc(-c2cnc3ncccn23)n1	binding	–	1 µM	100
COc1cnc(Nc2cccc(S(N)(=O)=O)c2)nc1N1CCN(c2ccccc2)CC1	binding	competition with immobilised ligand	1 µM	98
O=C(Nc1cccnn1)N1CC(C/C=C/c2cncc(Oc3ccc(C(F)(F)F)cn3)n2)C1	cell-free assay	competition with immobilised ligand	1 µM	100
O=C(c1ccc(Nc2ncc(Cl)c(-c3ccc(Cl)s3)n2)cc1)N1CCC(N2CCCC2)CC1	binding	competition with immobilised ligand	1 µM	50
